Consider one compound from ChEMBL document CHEMBL4602642, “Pyrola incarnata demonstrates neuroprotective effects against β-amyloid-induced memory impairment in mice” (Bioorg Med Chem Lett, 2020).

Activity calls are given as the source filed them. No cut-off for these calls is given here.

In series [1] the test system is Mus musculus. In words: Cognitive enhancing effect in C57BL/6 mouse model of amyloid beta (25 to 35) peptide-induced memory impairment assessed as reduction in escape latency time to find removed platform position at 56 mg/kg, po administered via gavage and measured on 5th day by Morris water maze test. Type of series: functional, organism-based. Conditions: in the assay text read “6th day” for “5th day”. In short, it runs like this: (§1)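 Mice given intracerebroventricular Aβ25–35 received 14, 28 or 56 mg/kg, or an equal volume of vehicle. Morris water maze: swim speed taken on day 1, escape latency recorded in training sessions, probe trial on day 6 with the platform removed (time to target and platform crossings scored). n = 9 per group, mean ± SEM.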

The nature of series [2]: Effect on locomotory activity in C57BL/6 mouse model of amyloid beta (25 to 35) peptide-induced memory impairment assessed as change in number of line crossing at 14 to 56 mg/kg, po administered via gavage measured for 5 mins by open field test. Type of series: ADME, organism-based. Conditions: in vivo. In a few lines: (§2)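 Open-field test after intracerebroventricular Aβ25–35 and dosing at 14, 28 or 56 mg/kg or vehicle. Line crossings and mean speed were counted during a 5-minute session. Results are mean ± SEM.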

The subject of series [3] is Mus musculus. In words: Neuroprotective activity in amyloid beta (25 to 35) peptide-induced memory impairment C57BL/6 mouse model assessed as increase in number of microglia expression at 14 to 56 mg/kg, po administered via gavage by DAPI staining based immunohistochemical analysis. It is filed as functional, organism-based. In a few lines:
(§3)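 Hippocampal sections from Aβ25–35-injected mice after long-term dosing were immunostained for Aβ25–35 (red) and Iba-1 (green) with DAPI counterstain. Integral optical density was quantified and given as mean ± SEM.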

Series [4] can be described thus: Effect on locomotory activity in C57BL/6 mouse model of amyloid beta (25 to 35) peptide-induced memory impairment assessed as change in mean speed of swimming at 14 to 56 mg/kg, po administered via gavage by Morris water maze test. The note with it: in vivo. It is filed as ADME, organism-based. In short, it runs like this:
as §1

For series [5], the system named is Mus musculus. The experiment in a line: Cognitive enhancing effect in orally dosed C57BL/6 mouse model of amyloid beta (25 to 35) peptide-induced memory impairment assessed as reduction in escape latency time to find removed platform position measured on 4th day by Barnes maze test. Type of series: functional, organism-based. In short, it runs like this:
(§4)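 Mice given Aβ25–35 by intracerebroventricular injection were run in a Barnes maze. Latency to enter the escape box was recorded over the training sessions, and latency and mistake counts were scored in the probe trial. Results are mean ± SEM.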

Series [6] relates to Mus musculus. The experiment in a line: Cognitive enhancing effect in C57BL/6 mouse model of amyloid beta (25 to 35) peptide-induced memory impairment assessed as reduction in escape latency time to find removed platform position at 14 mg/kg, po administered via gavage and measured on 5th day by Morris water maze test. Type of series: functional, organism-based. In a few lines: as §1

Series [7] has as its system Mus musculus. The experiment in a line: Cognitive enhancing effect in orally dosed C57BL/6 mouse model of amyloid beta (25 to 35) peptide-induced memory impairment assessed as reduction in mistake time to find removed platform position measured on 4th day by Barnes maze test. Type of series: functional, organism-based. In short, it runs like this: as §4
The nature of series [8]: Effect on locomotory activity in C57BL/6 mouse model of amyloid beta (25 to 35) peptide-induced memory impairment assessed as change in mean speed at 14 to 56 mg/kg, po administered via gavage measured for 5 mins by open field test. It is filed as ADME, organism-based. Conditions: in vivo. In a few lines:
as §2

The test system of series [9] is Mus musculus. In words: Neuroprotective activity in orally dosed amyloid beta (25 to 35) peptide-induced memory impairment C57BL/6 mouse model assessed as reduction in amyloid beta (25 to 35) peptide deposition administered via gavage by DAPI staining based immunohistochemical analysis. Type of series: functional, organism-based. In a few lines: as §3
In series [10] the test system is Mus musculus. The experiment in a line: Cognitive enhancing effect in C57BL/6 mouse model of amyloid beta (25 to 35) peptide-induced memory impairment assessed as reduction in escape latency time to find removed platform position at 56 mg/kg, po administered via gavage and measured on 4th day by Barnes maze test. Type of series: functional, organism-based. In short, it runs like this:
(§5)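 Barnes maze in mice given intracerebroventricular Aβ25–35: latency to enter the escape box over the training days, plus latency and mistake counts in the probe trial, each compared with the vehicle-treated Aβ25–35 group. Results are mean ± SEM.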

Series [11] deals with Mus musculus. The experiment in a line: Neuroprotective activity in amyloid beta (25 to 35) peptide-induced memory impairment C57BL/6 mouse model assessed as reduction in amyloid beta (25 to 35) peptide deposition at 14 to 56 mg/kg, po administered via gavage by DAPI staining based immunohistochemical analysis. Type of series: functional, organism-based. In short, it runs like this: as §3

The test system of series [12] is Mus musculus. In words: Neuroprotective activity in orally dosed amyloid beta (25 to 35) peptide-induced memory impairment C57BL/6 mouse model assessed as increase in Iba1 expression administered via gavage by DAPI staining based immunohistochemical analysis. Type of series: functional, organism-based. In a few lines:
as §3

Series [13] has as its system Mus musculus. In words: Cognitive enhancing effect in orally dosed C57BL/6 mouse model of amyloid beta (25 to 35) peptide-induced memory impairment assessed as increase in crossing numbers of target quadrants administered via gavage and measured on 6th day by Morris water maze test. It is filed as functional, organism-based. In a few lines: as §1
The test system of series [14] is Mus musculus. In words: Cognitive enhancing effect in C57BL/6 mouse model of amyloid beta (25 to 35) peptide-induced memory impairment assessed as reduction in escape latency time to find removed platform position at 28 mg/kg, po administered via gavage and measured on 5th day by Morris water maze test. Type of series: functional, organism-based. In short, it runs like this: as §1

In series [15] the test system is Mus musculus. The experiment in a line: Cognitive enhancing effect in C57BL/6 mouse model of amyloid beta (25 to 35) peptide-induced memory impairment assessed as reduction in mistake time to find removed platform position at 56 mg/kg, po administered via gavage and measured on 4th day by Barnes maze test. Type of series: functional, organism-based. In a few lines: as §5

Series [16] has as its system Mus musculus. In words: Cognitive enhancing effect in C57BL/6 mouse model of amyloid beta (25 to 35) peptide-induced memory impairment assessed as reduction in escape latency time to find removed platform position at 14 to 56 mg/kg, po administered via gavage and measured on 6th day by Morris water maze test. It is filed as functional, organism-based. In short, it runs like this: as §1

Series [17] relates to Mus musculus. In words: Cognitive enhancing effect in C57BL/6 mouse model of amyloid beta (25 to 35) peptide-induced memory impairment assessed as reduction in time to reach the target quadrants at 14 to 56 mg/kg, po administered via gavage and measured on 6th day by Morris water maze test. Type of series: functional, organism-based. In short, it runs like this:
as §1

Turning to `C[C@H]1[C@H](C)CC[C@]2(C(=O)O)CC[C@]3(C)C(=CC[C@@H]4[C@@]5(C)CC[C@H](O)C(C)(C)[C@@H]5CC[C@]43C)[C@H]12` [URSOLIC ACID], the outcome in [1], in series [3], in series [6], in series [10], in series [11] and in [14] was Active. In addition, the outcome in series [15], in series [16] and in series [17] was Active. Further, the Activity result is “Non-Toxic” in series [2]; “Non-Toxic” in [4]; “Dose-dependent effect” in series [5]; “Dose-dependent effect” in [7]; “Non-Toxic” in series [8]; “Dose-dependent effect” in series [9]. Moreover, the Activity result in series [12] and in series [13] was “Dose-dependent effect” throughout.
